Assay results from ChEMBL document CHEMBL3865831, “Cantharimide and Its Derivatives from the Blister Beetle Mylabris phalerata Palla” (J Nat Prod, 2016).

Legend:
[1] = Toxicity against human HepG2.2.15 cells infected with HBV after 72 hrs by MTT assay; format: cell-based, HepG2 2.2.15
Outline: (§1)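 Cells were exposed to serial dilutions of compound from 1.00 to 100 μg/mL for 72 h. MTT (400 μg/mL) was then added for 4 h, replaced with DMSO, and absorbance was read at 540 nm. Cantharidin was the positive control.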

[2] = system: Hepatitis B virus; assay: Antiviral activity against Hepatitis B virus infected human HepG2.2.15 cells assessed as inhibition of HBeAg secretion measured after 96 hrs by ELISA; format: functional; conditions: HepG2.2.15, 96 h
Outline: (§2)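 HepG2.2.15 cells, stably transfected with the HBV genome, were grown for 24 h in DMEM with 10% FBS, 100 μg/mL G418 and penicillin/streptomycin at 37 °C under 5% CO2. Compounds diluted in culture medium were then added for 96 h. HBeAg or HBsAg in the collected medium was measured by ELISA. Adefovir dipivoxil was the positive control. Data are mean ± SD, n = 3.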

[3] = system: Hepatitis B virus; assay: Antiviral activity against Hepatitis B virus infected human HepG2.2.15 cells assessed as inhibition of HBsAg secretion measured after 96 hrs by ELISA; format: functional; conditions: HepG2.2.15, 96 h; outline: as §2
[4] = Cytotoxicity against human HCT116 cells measured after 72 hrs by MTT assay; format: functional, cell-based; conditions: HCT-116, 72 h; outline: as §1
[5] = Cytotoxicity against human BGC823 cells measured after 72 hrs by MTT assay; format: functional, cell-based; conditions: BGC-823, 72 h; outline: as §1
[6] = Cytotoxicity against human HepG2.2.15 cells after 72 hrs by MTT assay; format: functional, cell-based; conditions: HepG2 2.2.15, 72 h; outline: as §1
[7] = Selectivity index, ratio of CC50 for human HepG2.2.15 cells to IC50 for inhibition of HBeAg secretion in Hepatitis B virus infected human HepG2.2.15 cells; format: functional
Outline: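 SI is CC50 in HepG2.2.15 cells divided by IC50 for HBeAg inhibition, the latter measured by ELISA of medium after 96 h of compound treatment. Values are from triplicate determinations.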

Row | Structure (SMILES) | CC50 at 72 h [1] [µM] | IC50 [2] [µM] | IC50 [3] [µM] | IC50 [4] [µM] | IC50 [5] [µM] | IC50 [6] [µM] | Ratio CC50/IC50 [7]
1 | CC(C)(C)C(=O)OCOP(=O)(COCCn1cnc2c(N)ncnc21)OCOC(=O)C(C)(C)C [ADEFOVIR DIPIVOXIL] | > 400 | 290 | 270 |  |  |  | 
2 | C[C@@]12C(=O)N(CCC(N)=O)C(=O)[C@]1(C)[C@H]1CC[C@@H]2O1 |  |  |  | > 10 | > 10 | > 10 | 
3 | C[C@@]12C(=O)N(CCO)C(=O)[C@]1(C)[C@H]1CC[C@@H]2O1 | > 420 | 62 | > 210 | > 10 | > 10 | > 10 | 
4 | CNC(=O)CCCN1C(=O)[C@H]2[C@@H]3CC[C@@H](O3)[C@@]2(C)C1=O |  |  |  | > 10 | > 10 | > 10 | 
5 | C[C@]12C(=O)NC(=O)[C@H]1[C@@H]1CC[C@H]2O1 |  |  |  | > 10 | > 10 | > 10 | 
6 | CN1C(=O)[C@@]2(C)[C@@H]3CC[C@@H](O3)[C@@]2(CO)C1=O |  |  |  | > 10 | > 10 | > 10 | 
7 | CC(=O)CN1C(=O)[C@@]2(C)[C@@H]3CC[C@@H](O3)[C@@]2(C)C1=O |  |  |  | > 10 | > 10 | > 10 | 
8 | C[C@]12C(=O)N(CC(N)=O)C(=O)[C@H]1[C@@H]1CC[C@H]2O1 |  |  |  | > 10 | > 10 | > 10 | 
9 | C[C@@]12C(=O)N(CC(N)=O)C(=O)[C@]1(C)[C@H]1CC[C@@H]2O1 |  |  |  | > 10 | > 10 | > 10 | 
10 | C[C@@]12C(=O)N(CCCO)C(=O)[C@]1(CO)[C@H]1CC[C@@H]2O1 |  |  |  | > 10 | > 10 | > 10 | 
11 | C[C@@]12C(=O)N(CCc3ccc(O)cc3)C(=O)[C@]1(C)[C@H]1CC[C@@H]2O1 | > 320 | 58 | > 160 | > 10 | > 10 | > 10 | 
12 | C[C@@]12C(=O)NC(=O)[C@]1(CO)[C@H]1CC[C@@H]2O1 |  |  |  | > 10 | > 10 | > 10 | 
13 | C[C@@]12C(=O)N(CCO)C(=O)[C@]1(CO)[C@H]1CC[C@@H]2O1 |  |  |  | > 10 | > 10 | > 10 | 
14 | C[C@@]12C(=O)N(CCCCN3C(=O)[C@@]4(C)[C@@H]5CC[C@@H](O5)[C@@]4(C)C3=O)C(=O)[C@]1(C)[C@H]1CC[C@@H]2O1 | > 220 | 19 | > 110 | > 10 | > 10 | > 10 | 
15 | C[C@@]12C(=O)N(CCCO)C(=O)[C@]1(C)[C@H]1CC[C@@H]2O1 |  |  |  | > 10 | > 10 | > 10 | 
16 | C[C@]12C(=O)N(CCCO)C(=O)[C@H]1[C@@H]1CC[C@H]2O1 |  |  |  | > 10 | > 10 | > 10 | 
17 | C[C@@]12C(=O)NC(=O)[C@]1(C)[C@H]1CC[C@@H]2O1 | 280 | 42 | > 260 | > 10 | > 10 | > 10 | 6.7
18 | C[C@@]12C(=O)N(CCCN3C(=O)[C@@]4(C)[C@@H]5CC[C@@H](O5)[C@@]4(C)C3=O)C(=O)[C@]1(C)[C@H]1CC[C@@H]2O1 |  |  |  | > 10 | > 10 | > 10 | 
19 | CNC(=O)CCCN1C(=O)[C@@]2(C)[C@@H]3CC[C@@H](O3)[C@@]2(C)C1=O |  |  |  | > 10 | > 10 | > 10 | 
